Assay results reported in ChEMBL document CHEMBL2086328, “¹⁸F-labeled 2-phenylquinoxaline derivatives as potential positron emission tomography probes for in vivo imaging of β-amyloid plaques” (Eur J Med Chem, 2012).
Blank lines part the entries; values can stand above or below the molecule they belong to.

Legend:
[1] = Binding affinity to beta-amyloid
Brain [2] = assay: Biodistribution in ICR mouse brain at 370 kBq, iv after 2 mins by gamma counting; assay type: ADME, organism-based; conditions: in vivo
Outline: (§1)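 Male ICR mice (five weeks, 20–22 g), tail-vein injection of 18F tracer in 0.1 mL saline with 10% EtOH. Killed by decapitation at set times, n = 5 per time point. Organs removed, weighed and gamma-counted; %ID/g wet tissue from comparison with diluted aliquots of injected dose; mean ± SD.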

Stomach [3] = assay: Biodistribution in ICR mouse stomach at 370 kBq, iv after 2 mins by gamma counting; assay type: ADME, organism-based; conditions: in vivo; outline: as §1
Brain [4] = assay: Ratio of drug level in ICR mouse brain after 2 mins to ICR mouse brain after 60 mins at 370 kBq, iv; assay type: ADME, organism-based; conditions: in vivo
Outline: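 Same intravenous study in ICR mice (370 kBq 18F tracer in saline/10% EtOH, n = 5 per time point). Ratio is brain %ID/g at 2 min divided by brain %ID/g at 60 min post-injection.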

Blood [5] = assay: Biodistribution in ICR mouse blood at 370 kBq, iv after 60 mins by gamma counting; assay type: ADME, organism-based; conditions: in vivo, 1 h; outline: as §1
Stomach [6] = assay: Biodistribution in ICR mouse stomach at 370 kBq, iv after 10 mins by gamma counting; assay type: ADME, organism-based; conditions: in vivo; outline: as §1
Heart [7] = assay: Biodistribution in ICR mouse heart at 370 kBq, iv after 10 mins by gamma counting; assay type: ADME, organism-based; conditions: in vivo; outline: as §1
Intestine [8] = assay: Biodistribution in ICR mouse intestine at 370 kBq, iv after 30 mins by gamma counting; assay type: ADME, organism-based; conditions: in vivo, 0.5 h; outline: as §1
Liver [9] = assay: Biodistribution in ICR mouse liver at 370 kBq, iv after 60 mins by gamma counting; assay type: ADME, organism-based; conditions: in vivo, 1 h; outline: as §1
Brain [10] = assay: Biodistribution in ICR mouse brain at 370 kBq, iv after 60 mins by gamma counting; assay type: ADME, organism-based; conditions: in vivo, 1 h; outline: as §1
Lung [11] = assay: Biodistribution in ICR mouse lung at 370 kBq, iv after 10 mins by gamma counting; assay type: ADME, organism-based; conditions: in vivo; outline: as §1
Bone [12] = assay: Biodistribution in ICR mouse bone at 370 kBq, iv after 60 mins by gamma counting; assay type: ADME, organism-based, Bone element; conditions: in vivo, 1 h; outline: as §1
Stomach [13] = assay: Biodistribution in ICR mouse stomach at 370 kBq, iv after 60 mins by gamma counting; assay type: ADME, organism-based; conditions: in vivo, 1 h; outline: as §1
Spleen [14] = assay: Biodistribution in ICR mouse spleen at 370 kBq, iv after 2 mins by gamma counting; assay type: ADME, organism-based; conditions: in vivo; outline: as §1
Lung [15] = assay: Biodistribution in ICR mouse lung at 370 kBq, iv after 2 mins by gamma counting; assay type: ADME, organism-based; conditions: in vivo; outline: as §1
Spleen [16] = assay: Biodistribution in ICR mouse spleen at 370 kBq, iv after 30 mins by gamma counting; assay type: ADME, organism-based; conditions: in vivo, 0.5 h; outline: as §1
Bone [17] = assay: Biodistribution in ICR mouse bone at 370 kBq, iv after 10 mins by gamma counting; assay type: ADME, organism-based, Bone element; conditions: in vivo; outline: as §1
Kidney [18] = assay: Biodistribution in ICR mouse kidney at 370 kBq, iv after 30 mins by gamma counting; assay type: ADME, organism-based; conditions: in vivo, 0.5 h; outline: as §1
Kidney [19] = assay: Biodistribution in ICR mouse kidney at 370 kBq, iv after 60 mins by gamma counting; assay type: ADME, organism-based; conditions: in vivo, 1 h; outline: as §1
Kidney [20] = assay: Biodistribution in ICR mouse kidney at 370 kBq, iv after 10 mins by gamma counting; assay type: ADME, organism-based; conditions: in vivo; outline: as §1
Brain [21] = assay: Biodistribution in ICR mouse brain at 370 kBq, iv after 10 mins by gamma counting; assay type: ADME, organism-based; conditions: in vivo; outline: as §1
Stomach [22] = assay: Biodistribution in ICR mouse stomach at 370 kBq, iv after 30 mins by gamma counting; assay type: ADME, organism-based; conditions: in vivo, 0.5 h; outline: as §1
Spleen [23] = assay: Biodistribution in ICR mouse spleen at 370 kBq, iv after 60 mins by gamma counting; assay type: ADME, organism-based; conditions: in vivo, 1 h; outline: as §1
Liver [24] = assay: Biodistribution in ICR mouse liver at 370 kBq, iv after 2 mins by gamma counting; assay type: ADME, organism-based; conditions: in vivo; outline: as §1
Bone [25] = assay: Biodistribution in ICR mouse bone at 370 kBq, iv after 2 mins by gamma counting; assay type: ADME, organism-based, Bone element; conditions: in vivo; outline: as §1
Brain [26] = assay: Biodistribution in ICR mouse brain at 370 kBq, iv after 30 mins by gamma counting; assay type: ADME, organism-based; conditions: in vivo, 0.5 h; outline: as §1
Liver [27] = assay: Biodistribution in ICR mouse liver at 370 kBq, iv after 10 mins by gamma counting; assay type: ADME, organism-based; conditions: in vivo; outline: as §1
Kidney [28] = assay: Biodistribution in ICR mouse kidney at 370 kBq, iv after 2 mins by gamma counting; assay type: ADME, organism-based; conditions: in vivo; outline: as §1
Heart [29] = assay: Biodistribution in ICR mouse heart at 370 kBq, iv after 30 mins by gamma counting; assay type: ADME, organism-based; conditions: in vivo, 0.5 h; outline: as §1
Blood [30] = assay: Biodistribution in ICR mouse blood at 370 kBq, iv after 30 mins by gamma counting; assay type: ADME, organism-based; conditions: in vivo, 0.5 h; outline: as §1
Spleen [31] = assay: Biodistribution in ICR mouse spleen at 370 kBq, iv after 10 mins by gamma counting; assay type: ADME, organism-based; conditions: in vivo; outline: as §1
Heart [32] = assay: Biodistribution in ICR mouse heart at 370 kBq, iv after 60 mins by gamma counting; assay type: ADME, organism-based; conditions: in vivo, 1 h; outline: as §1
Intestine [33] = assay: Biodistribution in ICR mouse intestine at 370 kBq, iv after 60 mins by gamma counting; assay type: ADME, organism-based; conditions: in vivo, 1 h; outline: as §1
Intestine [34] = assay: Biodistribution in ICR mouse intestine at 370 kBq, iv after 2 mins by gamma counting; assay type: ADME, organism-based; conditions: in vivo; outline: as §1
Lung [35] = assay: Biodistribution in ICR mouse lung at 370 kBq, iv after 30 mins by gamma counting; assay type: ADME, organism-based; conditions: in vivo, 0.5 h; outline: as §1
[36] = Lipophilicity, log D of the compound; assay type: physicochemical; conditions: octanol/water
Outline: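 18F tracer (740 kBq) in 3 g n-octanol plus 3 g PBS (0.05 M, pH 7.4). Vortexed 3 min at room temperature, centrifuged 5 min at 3000 rpm; weighed samples from octanol and buffer layers counted.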

Heart [37] = assay: Biodistribution in ICR mouse heart at 370 kBq, iv after 2 mins by gamma counting; assay type: ADME, organism-based; conditions: in vivo; outline: as §1
Blood [38] = assay: Biodistribution in ICR mouse blood at 370 kBq, iv after 2 mins by gamma counting; assay type: ADME, organism-based; conditions: in vivo; outline: as §1
Bone [39] = assay: Biodistribution in ICR mouse bone at 370 kBq, iv after 30 mins by gamma counting; assay type: ADME, organism-based, Bone element; conditions: in vivo, 0.5 h; outline: as §1
Intestine [40] = assay: Biodistribution in ICR mouse intestine at 370 kBq, iv after 10 mins by gamma counting; assay type: ADME, organism-based; conditions: in vivo; outline: as §1
Lung [41] = assay: Biodistribution in ICR mouse lung at 370 kBq, iv after 60 mins by gamma counting; assay type: ADME, organism-based; conditions: in vivo, 1 h; outline: as §1
Liver [42] = assay: Biodistribution in ICR mouse liver at 370 kBq, iv after 30 mins by gamma counting; assay type: ADME, organism-based; conditions: in vivo, 0.5 h; outline: as §1
Blood [43] = assay: Biodistribution in ICR mouse blood at 370 kBq, iv after 10 mins by gamma counting; assay type: ADME, organism-based; conditions: in vivo; outline: as §1

- Ki [1]: 1.7 nM
SMILES: [11CH3]Nc1ccc(-c2nc3ccc(O)cc3s2)cn1

- Drug uptake (Brain [2]): 2.49 % ID/g
- Drug uptake (Stomach [3]): 1.55 %ID
- Ratio (Brain [4]): 3.89
- Drug uptake (Blood [5]): 1.54 % ID/g
- Drug uptake (Stomach [6]): 2.81 %ID
- Drug uptake (Heart [7]): 1.76 % ID/g
- Drug uptake (Intestine [8]): 32.83 %ID
- Drug uptake (Liver [9]): 4.89 % ID/g
- Drug uptake (Brain [10]): 0.64 % ID/g
- Drug uptake (Lung [11]): 2.4 % ID/g
- Drug uptake (Bone [12]): 1.78 % ID/g
- Drug uptake (Stomach [13]): 6.53 %ID
- Drug uptake (Spleen [14]): 2.07 % ID/g
- Drug uptake (Lung [15]): 4.07 % ID/g
- Drug uptake (Spleen [16]): 1.21 % ID/g
- Drug uptake (Bone [17]): 1 % ID/g
- Drug uptake (Kidney [18]): 3.27 % ID/g
- Drug uptake (Kidney [19]): 1.65 % ID/g
- Drug uptake (Kidney [20]): 3.91 % ID/g
- Drug uptake (Brain [21]): 1.44 % ID/g
- Drug uptake (Stomach [22]): 3.21 %ID
- Drug uptake (Spleen [23]): 0.94 % ID/g
- Drug uptake (Liver [24]): 14.18 % ID/g
- Drug uptake (Bone [25]): 1.49 % ID/g
- Drug uptake (Brain [26]): 0.83 % ID/g
- Drug uptake (Liver [27]): 14.09 % ID/g
- Drug uptake (Kidney [28]): 5.52 % ID/g
- Drug uptake (Heart [29]): 1.19 % ID/g
- Drug uptake (Blood [30]): 2.38 % ID/g
- Drug uptake (Spleen [31]): 1.65 % ID/g
- Drug uptake (Heart [32]): 1.03 % ID/g
- Drug uptake (Intestine [33]): 39.02 %ID
- Drug uptake (Intestine [34]): 6.06 %ID
- Drug uptake (Lung [35]): 1.76 % ID/g
- logD [36]: 2.79
- Drug uptake (Heart [37]): 3.21 % ID/g
- Drug uptake (Blood [38]): 5.51 % ID/g
- Drug uptake (Bone [39]): 1.12 % ID/g
- Drug uptake (Intestine [40]): 12.26 %ID
- Drug uptake (Lung [41]): 1.15 % ID/g
- Drug uptake (Liver [42]): 7.9 % ID/g
- Drug uptake (Blood [43]): 3.32 % ID/g
SMILES: CNc1ccc2nc(-c3ccc(OCCOCCOCC[18F])cc3)cnc2c1
